pCIP destab – p/CIP protein destabilization; Q05BA5; F442A p/CIP-EGFP cells, EGFP fluorescence, 16 h; decrease of EGFP signal, % at 10 µM; 290,000 tested, 0.01% active; AID 1984;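 active means EGFP signal decrease of at least 30% at 10 µM or well 3 SD below plate mean, unless failing retest; inactive means the rest, including hits failing retest or dose response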
Rce1 inhib – inhibitors of yeast Ras-converting enzyme; Q03530; yeast membranes, quenched prenylated peptide cleavage fluorescence; calls only; 290,000 tested, 0.27% active;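 active means fall in fluorescence gain of 50% or more versus controls, with final raw signal at or below 3038400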;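 further: plate controls were neutral control wells for no effect and wells lacking membranes for full effect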
Hep lipid drop – hepatic lipid droplet formation modulation | AML12 mouse hepatocytes, oleate lipid droplets, BODIPY imaging | inhibition, % at 6.5 µM | 240,000 tested, 0.4% active;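 active means lipid droplet intensity inhibited by at least 50%, with more than 500 cells counted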
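Test system: AML12 hepatocytes (mouse); reagent: oleate loading, 100 µM; dosing: one dose, 6.5 µM compound; incubation: overnight exposure; signal: fluorescence imaging, 20x objective, two fields per well; read-out basis: % inhibition of corrected integrated BODIPY droplet signal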
procasp7 counter – counter-screen: procaspase-7 (human) activation; AID 463210; P55210; activation, % at 8.5 µM; 330,000 tested, 0.093% active; recombinant procaspase-7, Ac-DEVD-pNA absorbance 405 nm; D23A/D198A/D206A triple mutant, cannot self-cleave; scale: DMSO 0, 5 µM enzyme 100;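 active means percent activation above the screen-wide mean plus 3 SD, cut at about 25% in these data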
Target sequence (P55210 whole entry D23A/D198A/D206A): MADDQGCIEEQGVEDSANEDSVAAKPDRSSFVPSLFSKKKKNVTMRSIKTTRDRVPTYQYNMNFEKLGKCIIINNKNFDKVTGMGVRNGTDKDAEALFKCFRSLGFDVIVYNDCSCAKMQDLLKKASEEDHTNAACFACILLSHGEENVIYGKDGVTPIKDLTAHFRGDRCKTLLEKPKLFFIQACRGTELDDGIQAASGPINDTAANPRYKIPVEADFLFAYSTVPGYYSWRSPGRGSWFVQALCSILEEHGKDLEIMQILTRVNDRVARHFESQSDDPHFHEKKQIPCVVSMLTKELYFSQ
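Assay system: Uncleavable procaspase-7 mutant enzyme; Input: 2 µM procaspase-7 mutant as dispensed; Also added: DEVD-pNA substrate; Medium: Zinc-free HEPES pH 7.4 with 300 mM NaCl, 0.01% Triton X-100; Timing: 1 h compound preincubation, 2 h substrate cleavage, 25 °C; Measured by: Epi-absorbance of released pNA at 405 nm, two timepoints.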
procasp3 activ – activators of human procaspase-3. recombinant procaspase-3 D3A, Ac-DEVD-pNA absorbance 405 nm. activation, % at 8.5 µM. 330,000 tested, 0.11% active. AID 463141;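 active means activation above the mean of all tested compounds plus 3 SD, cut at about 21% in these data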;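 further: 0% = DMSO alone and 100% = DMSO wells spiked with extra 5 µM PC-3 D3A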
Target sequence (P42574 whole entry D9A/D28A/D175A): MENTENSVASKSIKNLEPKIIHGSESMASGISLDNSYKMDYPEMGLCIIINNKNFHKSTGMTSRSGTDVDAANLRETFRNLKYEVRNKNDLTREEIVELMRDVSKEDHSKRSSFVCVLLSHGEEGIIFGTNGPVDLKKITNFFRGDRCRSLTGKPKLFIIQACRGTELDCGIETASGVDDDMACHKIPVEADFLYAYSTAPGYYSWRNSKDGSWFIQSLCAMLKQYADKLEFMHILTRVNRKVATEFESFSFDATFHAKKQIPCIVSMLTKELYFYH
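Test system: Procaspase-3 D3A mutant; medium: Zinc-free HEPES/NaCl buffer with 0.01% Triton X-100 at pH 7.4; reagent: DEVD-pNA substrate; doses: one concentration, 8.5 µM nominal, 0.8% DMSO; times: 1 h preincubation plus 2 h reaction at 25 °C; signal: Epi-absorbance at 405 nm of released p-nitroaniline, 0 and 120 min; replicates: singlicate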
FXN GAA850 act – increases GAA850 frataxin promoter reporter activity | activation, % at 6 µM | HEK293 lucGAA850 FXN promoter luciferase reporter, 24 h; percent of 10 µM SAHA response | 360,000 tested, 0.56% active;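 active means activation above the average of all compounds screened plus 3 SD, cutoff fixed separately per campaign, cut at about 7.5% in these data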;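 further: 0% = DMSO wells and 100% = 10 µM SAHA wells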
PC3 dual counter – activates human procaspase-3, dual activator counter-screen. shares compounds with procasp7 counter. activation, % at 8.5 µM. AID 493114. 290 tested, under 10 active. recombinant PC-3 D3A, Ac-DEVD-pNA absorbance 405 nm; aspartates 9, 28, 175 changed to alanine; 100% = enzyme control;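 active means mean percent activation across triplicates above a set limit taken from the earlier primary procaspase-3 screen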;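 further: 0% = DMSO wells and 100% = DMSO wells with 5 µM added PC-3 D3A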
Procasp7 act – activates human procaspase-7, confirming dual procaspase activators; shares compounds with procasp7 counter; recombinant procaspase-7, Ac-DEVD-pNA absorbance 405 nm; D23A/D198A/D206A mutant that cannot self-cleave; activation, % at 8.5 µM; 290 tested, under 10 active; AID 493115;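 active means mean activation above a set limit carried over from the earlier primary screen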;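 further: 0% = DMSO only and 100% = DMSO with added 5 µM PC-7 enzyme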
GAA30 counter – counter-screen for GAA850 frataxin promoter activators: GAA30 promoter activation; HEK293 lucGAA30 FXN promoter luciferase, 24 h; DMSO = 0%, 5 µM ipriflavone = 100%; 1,900 tested, 66% active; AID 588350; activation, % at 6 µM; shares compounds with FXN GAA850 act;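 active means mean activation above the mean of solvent-only control wells plus 3 SD, cut at about 22% in these data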;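 further: counterscreen of GAA850 promoter hits where activity marks nonselective or luminescence artifacts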
GAA850 confirm – confirmation of GAA850 frataxin (FXN) promoter activators. 1,900 tested, 86% active. activation, % at 6 µM. HEK293 lucGAA850 FXN promoter luciferase reporter, 24 h; 100% = activation by SAHA. shares compounds with FXN GAA850 act;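 active means mean activation above a set limit taken from the primary screen, cut at about 8% in these data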;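 further: 0% = DMSO wells and 100% = 10 µM SAHA wells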
An asterisk follows results filed as active; i = inactive; / = no result shown; ! = a repeat was not active. Compounds with a hit are over-represented: about 1.2% of the library has one in this group of screens.

SMILES | pCIP destab | Rce1 inhib | Hep lipid drop | procasp7 counter | procasp3 activ | FXN GAA850 act | GAA30 counter | GAA850 confirm | others
COc1ccc2[nH]c(=O)c(C(c3nnnn3C3CCCCC3)N3CCN(C)CC3)cc2c1 (centres undefined) | 6.2 | / | -0.1 | 12.7 | 3.5 | -1.0 | / | /
O=C(/C=C/c1cccs1)c1ccc(NC(=O)c2ccccc2F)cc1 | -4.5 | i | -0.3 | 8.8 | 2.4 | 1.8 | / | /
Cc1cccc(NC(=O)Nc2ccc(C#N)cc2)n1 | -4.1 | i | -3.7 | -0.2 | 7.3 | 20.5* | 102.7* | 105.4*
C#CC(=O)N(c1cc(OC)ccc1OC)C(C(=O)NC1CCCC1)c1cccs1 (centres undefined) | -22.4 | i | / | -9.7 | -11.0 | -18.1 | / | /
CCOc1ccc2nc(SCC(=O)N3CCCCCC3)c(C#N)cc2c1 | -3.7 | i | -6.3 | 6.7 | 3.3 | -0.4 | / | /
COc1ccc(OC)c(NC(=O)COC(=O)c2ccc(OC)c(S(=O)(=O)N3CCOCC3)c2)c1 | / | / | / | 2.0 | 8.2 | 1.2 | / | /
Cc1ccc(O)c(N/C=C/C(=O)c2ccc(F)cc2)c1 | -2.2 | i | -13.3 | -15.1 | -13.7 | 10.7* | 19.3 | 25.4*
O=C(NCCC1=CCCCC1)c1coc(=O)c(Br)c1 | -35.0 | i | / | 5.7 | 0.0 | 17.0* | -3.0 | 25.7*
Cc1ccccc1NC(=O)c1cnn(-c2ccccc2)c1C | 0.3 | i | / | 34.5* | 4.2 | 3.7 | / | / | PC3 dual counter=1.4;Procasp7 act=1.2
CCN1C(=O)[C@H]2[C@@H](c3ccc(Cl)cc3)N3C(=O)CN(CC4CC4)C(=O)[C@@]3(Cc3ccccc3)[C@H]2C1=O | -22.8 | i | 8.3 | -7.6 | -2.3 | -1.2 | / | /
O=C1C(Cl)=C(NCCc2ccccc2)C(=O)N1CCc1ccccc1 | -7.0 | i | -7.0 | 33.4* | 3.8 | 1.4 | / | / | PC3 dual counter=-12.2;Procasp7 act=-6.4
CC1CCN(c2ccc(NC(=O)c3ccc([N+](=O)[O-])o3)cc2)CC1 | / | i | / | 3.9 | -1.1 | 10.5* | 79.9* | 62.6*
C=CC[C@@H](CC(=O)N(CCO)Cc1ccccc1)C(=O)N[C@H](C)COC(=O)[C@@H](CC=C)Cc1ccc(F)cc1 | / | / | / | 26.7* | -0.3 | -3.4 | / | / | PC3 dual counter=2.3;Procasp7 act=0.7
Nc1c(S(=O)(=O)c2cccs2)c2nc3ccccc3nc2n1Cc1ccccc1 | 2.4 | i | -28.1 | 54.7* | 44.3* | 1.1 | / | / | PC3 dual counter=-29.4;Procasp7 act=-35.5
COc1ccc(C(O)c2nc(-c3cnn(C)c3)cs2)cc1 (centres undefined) | / | / | / | / | / | 2.6 | / | /
COc1ccc(S(=O)(=O)N(C)C[C@@H]2OCCCC[C@@H](C)Oc3ccc(NS(=O)(=O)c4cccs4)cc3C(=O)N([C@H](C)CO)C[C@@H]2C)cc1 | / | / | / | / | / | -2.7 | / | /
CCCCNc1ccc(C(F)(F)F)cc1S(=O)(=O)NCCc1ccc(F)cc1 | / | / | / | 3.4 | -4.3 | 11.9* | 33.0* | 17.3*
O=C1C=C(c2ccccc2)C(c2ccccc2)C1 (centres undefined) | / | / | / | / | / | 0.9 | / | /
Cc1ccc(C(=O)Nc2sc3c(c2C(=O)NCc2ccco2)CCCC3)cc1 | 0.5 | / | 25.1 | 1.5 | 0.7 | 6.0 | / | /
Cc1ccc2nc(-c3ccc(NS(=O)(=O)c4ccccc4)cc3)sc2c1 | 0.5 | i | 1.3 | 51.7* | 22.6* | 2.4 | / | / | PC3 dual counter=3.8;Procasp7 act=2.5
O=C(Nc1ccc2c(c1)OCCO2)c1coc2ccccc2c1=O | 6.7 | i | -2.1 | 36.0* | 8.5 | -2.4 | / | / | PC3 dual counter=7.7;Procasp7 act=-0.4
C(=N\NC1=Nc2cccc3cccc1c23)/c1ccccn1 | 33.1 | i | 4.4 | / | / | -0.9 | / | /
COc1cc([N+](=O)[O-])c2nccnc2c1 | -10.7 | / | 17.1 | -0.2 | -3.0 | 1.4 | / | /
CC(=O)Nc1ccc(S(=O)(=O)Nc2cc(C)cn(Cc3ccccc3)c2=O)cc1 | -18.3 | i | 2.1 | -8.7 | -0.7 | 3.0 | / | /
COc1ccc(C(=O)c2c(-c3cccc(C)c3)oc3ccc(N4CCOCC4)cc23)cn1 | -0.5 | i | / | -12.2 | -4.6 | -0.1 | / | /
SMILES | pCIP destab | Rce1 inhib | Hep lipid drop | procasp7 counter | procasp3 activ | FXN GAA850 act | GAA30 counter | GAA850 confirm | others
COc1ccccc1C(=O)Nc1ccc(C(=O)/C=C/c2cccs2)cc1 | -0.6 | i | 3.3 | -8.1 | -11.8 | 8.5* | 22.5* | 12.6*
CCN(CC)c1ccc(S(=O)(=O)N2CCCCC2)cc1NC(=O)CSCc1c(C)noc1C | / | / | / | / | / | 10.4* | 21.1 | 22.2*
NC(COCc1ccccc1)c1csc(Nc2ccc(C(=O)NCCO)cc2)n1 (centres undefined) | / | / | / | / | / | -1.4 | / | /
CCc1ccc(Oc2cc(Cl)nc(N)n2)cc1 | -12.7 | i | -4.9 | -1.4 | 10.1 | 7.7* | 103.2* | 35.8*
CCc1noc(C)c1C(=O)N(C)CC(=O)Nc1ccc(F)c(F)c1F | / | i | / | 3.4 | 0.3 | 0.3 | / | /
CCOC(=O)c1c(NC(=O)COC(=O)c2ccccc2NC)sc(C(=O)N(C)C)c1C | -12.9 | i | 4.0 | 29.0* | 6.5 | -2.6 | / | / | PC3 dual counter=-28.1;Procasp7 act=-31.8
COc1ccc(C(=O)Oc2c(CN3CCOCC3)cc(Cl)c3cccnc23)cc1 | -14.7 | i | -11.6 | 5.0 | 1.3 | 0.4 | / | /
CCOC(CN=c1nc(N(C)C)ss1)OCC | / | / | / | / | / | 8.2* | -14.8 | 10.3*
Cc1cccc(Nc2nc(-c3cccs3)cs2)n1 | 4.9 | i | -3.7 | 6.3 | -3.7 | 7.7* | 115.4* | 40.8*
CN(C)c1ccc(-c2cc(NC=O)c3ncc(-c4ccc(F)c(Cl)c4)n3c2)cc1 | / | / | / | / | / | 2.3 | / | /
COc1ccc(CC(=O)Nc2nn(C)c3nc4c(C)cccc4cc23)cc1 | -3.3 | i | 19.0 | 40.4* | 22.8* | 0.6 | / | / | PC3 dual counter=-29.5;Procasp7 act=-35.1
O=C(Nc1ccccc1O)c1ccc(NC(=O)C2CC2)cc1 | 0.6 | i | 3.3 | 2.5 | -0.8 | 11.1* | 128.1* | 64.0*
CCCNC(=O)C1(C)CCCN(C(=O)c2cccc(C(F)(F)F)c2)C1 (centres undefined) | / | / | / | / | / | 0.1 | / | /
COc1ccc(NC(=O)c2cc(C3CCCCN3C(=O)c3cc(OC)c(C)c(OC)c3)on2)c(C)c1 (centres undefined) | / | / | / | / | / | 2.6 | / | /
CCN(CC)S(=O)(=O)c1cc(NC(=O)Cn2ncc(Cl)c(Cl)c2=O)ccc1C | -3.7 | i | -0.2 | -1.8 | 4.6 | 12.0* | 11.3 | 15.4*
